Data reported in ChEMBL document CHEMBL1151683, “Design, synthesis and antitumor evaluation of novel thalidomide dithiocarbamate and dithioate analogs against Ehrlich ascites carcinoma-induced solid tumor in Swiss albino mice” (Bioorg Med Chem, 2008).

The compounds below were run on Ehrlich (assay: Cytotoxicity against mouse Ehrlich ascites carcinoma cells assessed as viable cells at 30 uL after 24 hrs by trypan blue exclusion assay).
Format: functional
Procedure, shortened: (§1)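 EAC cells maintained by i.p. passage in female Swiss albino mice. Cells aspirated from peritoneum, washed in HBSS and centrifuged at 1500 rpm for 15 min; 0.2 mL of diluted suspension plated. Compounds from 10 mmol stock in DMSO/H₂O (0.7:0.3) were added in triplicate and incubated 24 h at 37 °C, 5% CO₂. Viability by trypan blue exclusion; cytotoxicity calculated against control EAC cells.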

Structure (SMILES) | Activity [%]
O=C1CCC(N2C(=O)c3ccccc3C2=O)C(=O)N1CSC(=S)N(CCO)CCO (configuration not stated) | 87.8
O=C1CCC(N2C(=O)c3ccccc3C2=O)C(=O)N1CSC(=S)NCCc1ccccc1 (configuration not stated) | 52
O=C1CCC(N2C(=O)c3ccccc3C2=O)C(=O)N1CSC(=S)NCCN1CCNCC1 (configuration not stated) | 68.8
O=C1CCC(N2C(=O)c3ccccc3C2=O)C(=O)N1CSC(=S)NCCN1CCOCC1 (configuration not stated) | 94.7
CNC(=S)SCN1C(=O)CCC(N2C(=O)c3ccccc3C2=O)C1=O (configuration not stated) | 85.7
CCN(CC)C(=S)SCN1C(=O)CCC(N2C(=O)c3ccccc3C2=O)C1=O (configuration not stated) | 90.6
O=C1CCC(N2C(=O)c3ccccc3C2=O)C(=O)N1CSC(=S)NN1CCOCC1 (configuration not stated) | 91.3
O=C1CCC(N2C(=O)c3ccccc3C2=O)C(=O)N1CSC(=S)N1CCOCC1 (configuration not stated) | 89.7
O=C1CCC(N2C(=O)c3ccccc3C2=O)C(=O)N1CSC(=S)NNc1ccccc1 (configuration not stated) | 92

The compounds below were run on Ehrlich (assay: Cytotoxicity against mouse Ehrlich ascites carcinoma cells assessed as viable cells at 20 uL after 24 hrs by trypan blue exclusion assay).
Format: functional
Procedure, shortened: as §1

Structure (SMILES) | Activity [%]
O=C1CCC(N2C(=O)c3ccccc3C2=O)C(=O)N1CSC(=S)N(CCO)CCO (configuration not stated) | 30.6
O=C1CCC(N2C(=O)c3ccccc3C2=O)C(=O)N1CSC(=S)NCCc1ccccc1 (configuration not stated) | 47.3
O=C1CCC(N2C(=O)c3ccccc3C2=O)C(=O)N1CSC(=S)NCCN1CCNCC1 (configuration not stated) | 60.6
O=C1CCC(N2C(=O)c3ccccc3C2=O)C(=O)N1CSC(=S)NCCN1CCOCC1 (configuration not stated) | 75.7
CNC(=S)SCN1C(=O)CCC(N2C(=O)c3ccccc3C2=O)C1=O (configuration not stated) | 80
CCN(CC)C(=S)SCN1C(=O)CCC(N2C(=O)c3ccccc3C2=O)C1=O (configuration not stated) | 20.7
O=C1CCC(N2C(=O)c3ccccc3C2=O)C(=O)N1CSC(=S)NN1CCOCC1 (configuration not stated) | 70.6
O=C1CCC(N2C(=O)c3ccccc3C2=O)C(=O)N1CSC(=S)N1CCOCC1 (configuration not stated) | 80.5
O=C1CCC(N2C(=O)c3ccccc3C2=O)C(=O)N1CSC(=S)NNc1ccccc1 (configuration not stated) | 81.6

These compounds were tested on Ehrlich (assay: Cytotoxicity against mouse Ehrlich ascites carcinoma cells assessed as cell death at 10 uL after 24 hrs by trypan blue exclusion assay).

Structure (SMILES) | Activity [%]
O=C1CCC(N2C(=O)c3ccccc3C2=O)C(=O)N1CSC(=S)N(CCO)CCO (configuration not stated) | 20.6
O=C1CCC(N2C(=O)c3ccccc3C2=O)C(=O)N1CSC(=S)NCCc1ccccc1 (configuration not stated) | 45
O=C1CCC(N2C(=O)c3ccccc3C2=O)C(=O)N1CSC(=S)NCCN1CCNCC1 (configuration not stated) | 45.5
O=C1CCC(N2C(=O)c3ccccc3C2=O)C(=O)N1CSC(=S)NCCN1CCOCC1 (configuration not stated) | 20.6
CNC(=S)SCN1C(=O)CCC(N2C(=O)c3ccccc3C2=O)C1=O (configuration not stated) | 76.5
CCN(CC)C(=S)SCN1C(=O)CCC(N2C(=O)c3ccccc3C2=O)C1=O (configuration not stated) | 10.2
O=C1CCC(N2C(=O)c3ccccc3C2=O)C(=O)N1CSC(=S)NN1CCOCC1 (configuration not stated) | 30.5
O=C1CCC(N2C(=O)c3ccccc3C2=O)C(=O)N1CSC(=S)N1CCOCC1 (configuration not stated) | 80
O=C1CCC(N2C(=O)c3ccccc3C2=O)C(=O)N1CSC(=S)NNc1ccccc1 (configuration not stated) | 80
